Source: ChEMBL document CHEMBL3297674, “Structure-activity relationships of 2'-modified-4'-selenoarabinofuranosyl-pyrimidines as anticancer agents” (Eur J Med Chem, 2014)
pIC50: −log10 of the molar value.

Assays:
A549 = experiment: Cytotoxicity against human A549 cells by SRB assay; assay type: functional, cell-based
How it was run: (§1)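 Cytotoxicity measured in human cancer cell lines (colon HCT116, lung A549, stomach SNU638, breast T47D, prostate PC-3, leukemia K562) by sulforhodamine B protein staining.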

T47D = experiment: Cytotoxicity against human T47D cells by SRB assay; assay type: functional, cell-based; how it was run: as §1
[1] = Cytotoxicity against human SNU638 cells by SRB assay; assay type: functional, cell-based; conditions: SNU-638; how it was run: as §1
HCT-116 = experiment: Cytotoxicity against human HCT116 cells by SRB assay; assay type: functional, cell-based; how it was run: as §1
PC-3 [2] = experiment: Cytotoxicity against human PC3 cells by SRB assay; assay type: functional, cell-based; how it was run: as §1
K562 = experiment: Cytotoxicity against human K562 cells by SRB assay; assay type: functional, cell-based; how it was run: as §1
PC-3 [3] = experiment: Drug metabolism in human PC3 cells assessed as formation of mono, di, or triphosphate at 50 uM after 24 hrs by HPLC-MS analysis; assay type: ADME, cell-based; conditions: pc-3, 24 h
How it was run: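 PC-3 cells seeded at 5×10^5 per 100 mm dish, grown 24 h, then exposed to 50 µM compound for 24 h. Cells washed with DPBS and extracted in methanol/chloroform with three liquid N₂ freeze–sonication cycles. Water/chloroform phase split at 22,000 g, 4 °C. Dried upper layer analysed by HILIC (ZIC-pHILIC, 10 mM ammonium carbonate/acetonitrile gradient, 35 °C) with ESI ion-trap MS.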

Compound | pIC50 (A549) | pIC50 (T47D) | pIC50 [1] | pIC50 (HCT-116) | pIC50 (PC-3 [2]) | pIC50 (K562) | Drug metabolism (PC-3 [3])
O=c1[nH]c(=O)n(C2[Se][C@H](CO)[C@@H](O)[C@@H]2F)cc1F (stereo partly drawn) | 4.27 | 4.29 | 4.30 | 4.40 | 4.37 | 4.11 | 
[N-]=[N+]=N[C@@H]1C(n2cc(F)c(=O)[nH]c2=O)[Se][C@H](CO)[C@H]1O (single isomer, unassigned; (+)) | < 4.00 | < 4.00 | < 4.00 | < 4.00 | < 4.00 | < 4.00 | 
O=c1[nH]c(=O)n(C2[Se][C@H](CO)[C@@H](O)[C@@H]2O)cc1Br (stereo partly drawn) | < 4.00 | < 4.00 | < 4.00 | < 4.00 | < 4.00 | < 4.00 | 
O=c1[nH]c(=O)n(C2[Se][C@H](CO)[C@@H](O)[C@@H]2O)cc1Cl (stereo partly drawn) | < 4.00 | < 4.00 | < 4.00 | < 4.00 | < 4.00 | < 4.00 | 
O=c1[nH]c(=O)n(C2[Se][C@H](CO)[C@@H](O)[C@@H]2F)cc1Br (stereo partly drawn) | < 4.00 | < 4.00 | < 4.00 | < 4.00 | < 4.00 | < 4.00 | 
[N-]=[N+]=N[C@@H]1C(n2cc(Cl)c(=O)[nH]c2=O)[Se][C@H](CO)[C@H]1O (stereo partly drawn) | < 4.00 | < 4.00 | < 4.00 | < 4.00 | < 4.00 | < 4.00 | 
Nc1ccn(C2[Se][C@H](CO)[C@@H](O)[C@@H]2F)c(=O)n1 (stereo partly drawn) | 6.33 | 6.10 | 6.85 | 5.96 | 6.24 | 6.20 | metabolite_notdetected
Cc1cn(C2[Se][C@H](CO)[C@@H](O)[C@@H]2N=[N+]=[N-])c(=O)[nH]c1=O (single isomer, unassigned; (+)) | < 4.00 | < 4.00 | < 4.00 | < 4.00 | < 4.00 | < 4.00 | 
Cc1cn(C2[Se][C@H](CO)[C@@H](O)[C@@H]2O)c(=O)[nH]c1=O (stereo partly drawn) | < 4.00 | < 4.00 | < 4.00 | < 4.00 | < 4.00 | < 4.00 | 
Nc1ccn([C@@H]2O[C@H](CO)[C@@H](O)[C@@H]2O)c(=O)n1 [CYTARABINE] |  |  | 6.82 |  |  |  | 
[N-]=[N+]=N[C@@H]1C(n2ccc(=O)[nH]c2=O)[Se][C@H](CO)[C@H]1O (stereo partly drawn) | < 4.00 | < 4.00 | < 4.00 | < 4.00 | < 4.00 | < 4.00 | 
O=c1[nH]c(=O)n(C2[Se][C@H](CO)[C@@H](O)[C@@H]2O)cc1F (stereo partly drawn) | 4.26 | 4.17 | 4.22 | 4.25 | 4.18 | < 4.00 | 
[N-]=[N+]=N[C@@H]1C(n2cc(Br)c(=O)[nH]c2=O)[Se][C@H](CO)[C@H]1O (single isomer, unassigned; (-)) | < 4.00 | < 4.00 | < 4.00 | < 4.00 | < 4.00 | < 4.00 | 
O=c1[nH]c(=O)n(C2[Se][C@H](CO)[C@@H](O)[C@@H]2F)cc1Cl (single isomer, unassigned; (+)) | 4.09 | 4.11 | 4.12 | 4.10 | < 4.00 | < 4.00 | 
[N-]=[N+]=N[C@@H]1C(n2ccc(N)nc2=O)[Se][C@H](CO)[C@H]1O (single isomer, unassigned; (+)) | 4.10 | 4.11 | 4.07 | 4.11 | 4.12 | 4.21 | 
Cc1cn(C2[Se][C@H](CO)[C@@H](O)[C@@H]2F)c(=O)[nH]c1=O (stereo partly drawn) | 4.12 | 4.19 | 4.11 | 4.07 | 4.06 | 4.12 | 
[N-]=[N+]=N[C@@H]1C(n2cc(I)c(=O)[nH]c2=O)[Se][C@H](CO)[C@H]1O (stereo partly drawn) | < 4.00 | < 4.00 | < 4.00 | < 4.00 | < 4.00 | < 4.00 | 
O=c1[nH]c(=O)n(C2[Se][C@H](CO)[C@@H](O)[C@@H]2F)cc1I (stereo partly drawn) | < 4.00 | < 4.00 | < 4.00 | < 4.00 | < 4.00 | < 4.00 | 
O=c1ccn(C2[Se][C@H](CO)[C@@H](O)[C@@H]2O)c(=O)[nH]1 (stereo partly drawn) | < 4.00 | < 4.00 | < 4.00 | < 4.00 | < 4.00 | < 4.00 | 
O=c1ccn(C2[Se][C@H](CO)[C@@H](O)[C@@H]2F)c(=O)[nH]1 (single isomer, unassigned; (-)) | < 4.00 | < 4.00 | < 4.00 | < 4.00 | < 4.00 | < 4.00 | 
Nc1ccn(C2[Se][C@H](CO)[C@@H](O)[C@@H]2O)c(=O)n1 (stereo partly drawn) | 5.05 | 5.05 | 5.33 | 5.15 | 5.34 | 4.06 | 
O=c1[nH]c(=O)n(C2[Se][C@H](CO)[C@@H](O)[C@@H]2O)cc1I (stereo partly drawn) | < 4.00 | < 4.00 | < 4.00 | < 4.00 | < 4.00 | < 4.00 | 
